Where two headings read alike, the source gives them in different places. Peptide text beside a SMILES is read from it. * marks the point of attachment. Cbz = O=C(OCc1ccccc1)*; CH2F = FC*
Experiments:
HepG2 = test: MTT cell viability assay, HepG2 cells; assay type: cell-based, human; details: for effect on 23-induced cell morphological changes and cell viability: HepG2, 10 μM pretreated 1 h; for effect of caspase inhibitors on the effects of 23 on cell viability: HepG2, pretreated 2 h (Z-VAD-FMK 10 μM, Ac-DEVD-CHO 50 μM, Z-LEHD-FMK TFA 20 μM)
In short: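 HepG2 at 5 × 10^3 cells/well, overnight, in RPMI 1640 with 10% FBS. Dose series for 24 h, or 2.5 μM for 24 h after pretreatment: MitoQ 1 μM for 1 h; Fer-1, DFO or Z-VAD-FMK 10 μM for 1 h; or Z-VAD-FMK 10 μM, Ac-DEVD-CHO 50 μM or Z-LEHD-FMK 20 μM for 2 h. MTT 4 h, DMSO, 570 nm. Morphology imaged by inverted microscopy.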

HepG2 cells [1] = test: C11-BODIPY lipid peroxidation assay, HepG2; assay type: cell-based, human; details: HepG2, 10 μM pretreated 1 h, then 2.5 μM 23 for 24 h
In short: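 HepG2, 1.6 × 10^5 cells/well. Treated at 1.25, 2.5 or 5 μM for 24 h, or 2.5 μM for 0–24 h; some wells pretreated 1 h with Fer-1, DFO or Z-VAD-FMK (each 10 μM). Trypsinized cells stained in PBS with 1.5 μM C11-BODIPY, 15 min, 37 °C; FL1 flow cytometry. Mean ± SD, n = 3.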

HepG2 cells [2] = test: ROS detection by DCFH-DA, HepG2; assay type: cell-based, human; details: then 2.5 μM 23 for 24 h
In short: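 Cells seeded at 1.6 × 10^5 per well and exposed to treatment; HepG2 variants used MitoQ 1 μM for 1 h or a caspase-inhibitor pretreatment before 2.5 μM for 24 h. Trypsinized cells incubated 30 min in PBS with 10 μM DCFH-DA. Green fluorescence read on the FL1 flow-cytometry channel.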

HepG2 cells [3] = test: Mitochondrial membrane potential; assay type: cell-based, human; details: HepG2, 10 μM pretreated 2 h, then 2.5 μM 23 for 24 h
In short: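 Cells seeded at 1.6 × 10^5 per well and exposed to treatment. Loaded with JC-1 for 1 h at 37 °C, washed twice in PBS, then held in serum-free medium. Red/green fluorescence ratio measured by flow cytometry.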

HBE = test: MTT cell viability assay, HBE normal lung cells; assay type: cell-based, human; details: read-out: IC50 (μM) HBE
In short: (§1)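 Cells kept in RPMI 1640 with 10% FBS and penicillin/streptomycin at 37 °C, 5% CO2. Seeded at 5 × 10^3 cells/well overnight, exposed to a concentration series for the stated time. MTT (5 mg/mL) added for 4 h, crystals dissolved in DMSO, absorbance read at 570 nm. Normalized to DMSO vehicle; three independent runs; IC50 by curve fitting.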

7860 = test: MTT cell viability assay, 7860 cells; assay type: cell-based, human
In short: as §1

A549 = test: MTT cell viability assay, A549 cells; assay type: cell-based; details: Homo sapiens, A549, read-out: IC50 (μM) A549
In short: as §1

A2780 = test: MTT cell viability assay, A2780 cells; assay type: cell-based; details: Homo sapiens, A2780, read-out: IC50 (μM) A2780
In short: as §1

Human Prdx I = biological target: T1, Human Prdx I (Homo sapiens, UniProt Q06830); test: Peroxidase activity of recombinant Prdx I; assay type: biochemical; details: Amplex Red probe, Fig. 4H
T1 sequence (Q06830 1-199): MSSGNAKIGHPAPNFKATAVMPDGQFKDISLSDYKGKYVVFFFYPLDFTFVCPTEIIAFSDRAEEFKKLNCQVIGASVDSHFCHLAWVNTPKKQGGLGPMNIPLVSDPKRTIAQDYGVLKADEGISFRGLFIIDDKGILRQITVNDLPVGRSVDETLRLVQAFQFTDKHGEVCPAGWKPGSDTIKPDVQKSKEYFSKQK
In short: (§2)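 Human Prdx I or II cloned in pET28a, expressed in E. coli BL21, purified. In 50 mM sodium phosphate pH 7.4, enzyme (30 μM solution) preincubated with compound 30 min at RT. H2O2 (10 μM solution) added for 10 min, then Amplex Red (50 μM solution) with HRP (1 U/mL solution) for 10 min. Fluorescence ex 535/em 595 nm; n = 3.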

Human Prdx II = biological target: T2, Human Prdx II (Homo sapiens, UniProt P32119); test: Peroxidase activity of recombinant Prdx II; assay type: biochemical; details: Amplex Red probe, Fig. 4I
T2 sequence (P32119 1-198): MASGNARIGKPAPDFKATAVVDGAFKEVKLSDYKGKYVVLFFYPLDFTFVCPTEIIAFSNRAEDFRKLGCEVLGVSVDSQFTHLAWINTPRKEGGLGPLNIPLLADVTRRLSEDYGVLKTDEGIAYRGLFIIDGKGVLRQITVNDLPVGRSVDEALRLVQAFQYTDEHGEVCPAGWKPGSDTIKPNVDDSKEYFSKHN
In short: as §2

CC(=O)N(O)CCCCCNC(=O)CCC(=O)N(O)CCCCCNC(=O)CCC(=O)N(O)CCCCCN [DFO]
effect on 23-induced cell morphological changes and cell viability (HepG2; then 2.5 μM 23 for 24 h, MTT): markedly blocked
effect on 23-induced lipid peroxidation (HepG2 cells [1]): attenuated

COC(=O)C[C@H](NC(=O)[C@H](C)NC(=O)[C@@H](NC(=O)OCc1ccccc1)C(C)C)C(=O)CF [Z-VAD-FMK] (Cbz-Val-Ala-Asp(OMe)-CH2F)
effect on 23-induced cell morphological changes and cell viability (HepG2; then 2.5 μM 23 for 24 h, MTT): markedly blocked
effect of caspase inhibitors on the effects of 23 on cell viability (HepG2; then 2.5 μM 23 for 24 h): partially reversed
effect on the changes in ROS caused by 23 (HepG2 cells [2]; HepG2, 10 μM pretreated 2 h): no effect
effect on the changes in MMP caused by 23 (HepG2 cells [3]): no effect

N.N.[Cl][Pt][Cl] [Cisplatin]
IC50 (HBE; cytotoxicity, MTT, normal lung cell line, mean ± SD): 9.2 ± 1.4 µM
IC50 (HepG2; read-out: IC50 (μM) HepG2, cytotoxicity, MTT, mean ± SD): 8.5 ± 0.4 µM
IC50 (7860; read-out: IC50 (μM) 7860, cytotoxicity, MTT, mean ± SD): 13.5 ± 1.3 µM

COC1=C(OC)C(=O)C(CCCCCCCCCC[P+](c2ccccc2)(c2ccccc2)c2ccccc2)=C(C)C1=O [MitoQ]
effect on 23-induced cell viability inhibition (HepG2; HepG2, pretreated 1 μM 1 h, then 2.5 μM 23 for 24 h, MTT): reversed
effect on 23-induced ROS accumulation (HepG2 cells [2]; HepG2, pretreated 1 μM 1 h): reversed

COC(=O)CC[C@H](NC(=O)[C@H](CC(C)C)NC(=O)OCc1ccccc1)C(=O)N[C@@H](Cc1cnc[nH]1)C(=O)N[C@@H](CC(=O)OC)C(=O)CF.O=C(O)C(F)(F)F [Z-LEHD-FMK TFA] (Cbz-LE(OMe)HD(OMe)-CH2F)
effect of caspase inhibitors on the effects of 23 on cell viability (HepG2; then 2.5 μM 23 for 24 h): partially reversed

C=C1C(=O)[C@]23C[C@H]1C[C@H](OC(C)=O)[C@H]2[C@]1(C)[C@@H](OC(C)=O)C[C@H](O)C(C)(C)[C@H]1C(=O)[C@@H]3OC(C)=O [Adenanthin]
IC50 (HBE; Homo sapiens, HBE): 7.7 ± 1.1 µM
IC50 (HepG2; Homo sapiens, HepG2, read-out: IC50 (μM) HepG2): 7.3 ± 0.8 µM
IC50 (A549): 8.5 ± 1 µM
IC50 (A2780): 5.4 ± 0.9 µM
IC50 (7860; Homo sapiens, 786-0, read-out: IC50 (μM) 7860): 5.5 ± 0.6 µM
peroxidase activity of recombinant Prdx I (Human Prdx I): effectively inhibited
peroxidase activity of recombinant Prdx II (Human Prdx II): effectively inhibited

CCOC(=O)c1ccc(NC2CCCCC2)c(N)c1 [Fer-1]
effect on 23-induced cell morphological changes and cell viability (HepG2; then 2.5 μM 23 for 24 h, MTT): markedly blocked
effect on 23-induced lipid peroxidation (HepG2 cells [1]): attenuated

CC(=O)N[C@@H](CC(=O)O)C(=O)N[C@@H](CCC(=O)O)C(=O)N[C@H](C(=O)N[C@H](C=O)CC(=O)O)C(C)C [Ac-DEVD-CHO]
effect of caspase inhibitors on the effects of 23 on cell viability (HepG2; then 2.5 μM 23 for 24 h): partially reversed
